From PubChem
Hits are enriched below; roughly 1.7% of the tested compounds scored in any of these assays.
Myeloid diff MLP: myeloid differentiation induction; 360,000 compounds, 1% hits; calls only at 10 µM; ER-HoxA9 myeloid progenitors, lysozyme-GFP differentiation, flow cytometry; AID 624256;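 active = normalized GFP-positive differentiation at or above the plate's own cutoff, the solvent-only control mean plus 3 SD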;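 also: cells exposed to compound for four days before flow analysis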
Vif imaging: inhibitors of HIV Vif; HEK293T cells, Vif self-association by quenched fluorescence, imaging, 24 h; inhibition, % at 7.49 µM; 340,000 compounds, 0.35% hits; in the data active = inhibition above about 50%, passing the limit was not always enough
Pemphigus Ab inh: inhibitors of pemphigus antibody binding to human desmoglein-3 | P32926 | 310,000 compounds, 0.48% hits | DSG3-coupled beads, scFv-anti-DSG3-GFP binding, flow cytometry; active compounds read low | binding (percent of control), % at 10 µM;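 active = binding more than 3 SD below its plate's average and above zero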;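 also: hits lower antibody fragment binding to DSG3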
Target sequence (P32926 whole entry, looked up, the tested form may be a part): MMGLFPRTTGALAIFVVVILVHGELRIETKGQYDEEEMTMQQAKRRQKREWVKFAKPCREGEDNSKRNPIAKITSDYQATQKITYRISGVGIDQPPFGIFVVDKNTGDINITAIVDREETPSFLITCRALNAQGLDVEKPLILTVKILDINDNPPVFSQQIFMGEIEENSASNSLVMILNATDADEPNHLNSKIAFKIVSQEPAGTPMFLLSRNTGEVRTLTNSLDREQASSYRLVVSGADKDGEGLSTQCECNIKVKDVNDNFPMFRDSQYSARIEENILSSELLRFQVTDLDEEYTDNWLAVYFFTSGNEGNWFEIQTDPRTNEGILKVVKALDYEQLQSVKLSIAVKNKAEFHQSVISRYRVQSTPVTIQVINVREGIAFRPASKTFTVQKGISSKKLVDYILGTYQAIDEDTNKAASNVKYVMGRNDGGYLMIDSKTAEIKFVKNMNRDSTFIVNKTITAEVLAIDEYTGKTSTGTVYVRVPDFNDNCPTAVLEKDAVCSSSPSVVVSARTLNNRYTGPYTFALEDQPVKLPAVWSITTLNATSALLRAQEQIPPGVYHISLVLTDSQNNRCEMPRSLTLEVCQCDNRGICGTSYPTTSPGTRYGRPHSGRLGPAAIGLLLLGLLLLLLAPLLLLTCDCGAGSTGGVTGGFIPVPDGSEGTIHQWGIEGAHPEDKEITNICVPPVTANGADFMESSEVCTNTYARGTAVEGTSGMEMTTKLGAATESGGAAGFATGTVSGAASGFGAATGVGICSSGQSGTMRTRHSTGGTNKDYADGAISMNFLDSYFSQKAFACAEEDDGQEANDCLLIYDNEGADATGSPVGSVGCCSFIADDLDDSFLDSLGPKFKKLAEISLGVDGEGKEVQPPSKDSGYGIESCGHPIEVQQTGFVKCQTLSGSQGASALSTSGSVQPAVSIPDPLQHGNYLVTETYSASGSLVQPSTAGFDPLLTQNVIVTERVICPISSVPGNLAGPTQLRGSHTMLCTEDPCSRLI
T cell HTS: T cell immune modulation candidate; 2C CD8+ T cell-vesicle binding, flow cytometry; active compounds read low; response (vesicle binding), % at 7 µM; 330,000 compounds, 0.068% hits;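 active = response, share of CD8 T cells binding vesicles, and their 90th percentile fluorescence all below set limits, cut at about 80% in these data, passing the limit was not always enough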;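 also: values below 100% mean blocked vesicle binding to the CD8+ T cells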
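Read-out – percent CD8+ FL2 mean versus row control · System – murine 2C transgenic CD8+ T lymphocytes · Times – 1.5 h cell–vesicle binding at 37 °C, then 20 min icy labelling · Control set – naked vesicles low, QL9 vesicles with vehicle high · Detection – cytometric PE anti-B7-1 and Alexa647 anti-CD8 signals after 1% paraformaldehyde fixation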
Myeloid diff CP1: compounds promoting myeloid differentiation. shares compounds with Myeloid diff MLP. ER-HoxA9 myeloid progenitors, GFP/Mac1 double-positive flow. calls only. 2,300 compounds, 2% hits. AID 651706;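 active = share of green or green-and-red cells above 9 and 9% in run 1 or 4 and 3% in run 2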
GFP autofluor: counter-screen for myeloid differentiation promoters: compound fluorescence. shares compounds with Myeloid diff MLP. ER-HoxA9 myeloid progenitors, no estrogen, GFP autofluorescence flow cytometry; vehicle wells 0%, positive control 100%. fluorescence response, % (no concentration beside the values). 2,300 compounds, 7.4% hits. AID 651707;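 active = over 5% cells positive for green fluorescent reporter, or over 2% positive for both it and APC stain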;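 also: range taken on the double positive population between DMSO and positive control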
* hit, by the source's call; i = inactive; ? = inconclusive; nt = no result shown; + = active, no number.

SMILES	Myeloid diff MLP	Vif imaging	Pemphigus Ab inh	T cell HTS	Myeloid diff CP1	GFP autofluor
C[C@@H]1CCCCO[C@H](CN(C)C(=O)Nc2ccccc2)[C@@H](C)CN([C@H](C)CO)C(=O)c2cc(NS(=O)(=O)c3cn(C)cn3)ccc2O1	i	-4	106	nt	nt	nt
O=C1C=CN2CCCCC2CC1 (configuration not stated)	+	-7	194	217	i	5
O=C(NCCCC1CCCC1)C1CCC(=O)N(Cc2cccc(C(F)(F)F)c2)C1 (configuration not stated)	+	-6	99	255	i	0
O=C(NCCCN1CCOCC1)c1cc(S(=O)(=O)N2CCCCC2)ccc1Cl	i	-4	96	nt	nt	nt
CC(=O)Nc1nc(-c2ccccc2)nc(-c2ccccc2OC(C)=O)n1	+	3	84	572	i	0
CNc1ccc(C(O)(C(F)(F)F)C(F)(F)F)cc1C(O)(C(F)(F)F)C(F)(F)F	+	0	nt	225	i	1
Clc1ccc(Oc2nc(Oc3ccc(Cl)cc3)nc(N3CCOCC3)n2)cc1	+	-7	91	367	i	1
O=C(Nc1ccc(Cc2ccncc2)cc1)c1cccc([N+](=O)[O-])c1	i	8	90	91	nt	nt
Cc1ccc(S(=O)(=O)N(C)C)cc1NC(=S)NCCc1ccccn1	i	-3	106	404	i	0
O=C(N[C@@H](Cc1ccccc1)C(=O)Nc1ccc(F)cc1)C1CCNCC1	i	1	83	284	nt	nt
CCOc1ccc(CN(C)CC(=O)Nc2cccc3ccccc23)cc1OC	i	-3	nt	134	i	0
CC(C)[C@H](NC(=O)c1ccccc1F)C(=O)OCC(=O)NC1CC1	i	6	102	387	nt	nt
O=C(O)C1C2C=CC(C2)C1C(=O)OC1CC2CCC1C2 (configuration not stated)	+	-3	103	544	i	0
CCCCn1c(-c2ccoc2C)n[nH]c1=S	+	10	100	360	i	0
C=CCC[C@H](CCCCC)OC(=O)/C=C/[C@H](O)[C@@H](O)C[C@H](O)CC=C	i	nt	nt	nt	nt	nt
CCN(Cc1nc2cc(Cl)ccc2c(=O)[nH]1)C(=O)c1cc2c(s1)CCCCC2	i	-15	105	nt	i	0
CC(C)Oc1cccc(C(=O)Nc2nnc([C@H]3C[C@H](O)[C@@H](CO)O3)s2)c1	i	2	nt	nt	nt	nt
O=C(c1cccs1)N1CCN(Cc2cn[nH]c2-c2ccc(F)cc2F)CC1	?	-2	nt	nt	nt	nt
Cc1cc2oc(=O)cc(CNc3ccccc3F)c2cc1O	i	-12	100	426	nt	nt
COC(=O)CCCCCN1C(=O)NC(c2ccccc2)C(C(=O)OCc2ccccc2)=C1C (configuration not stated)	i	-2	98	nt	i	1
COCCNc1nc(-c2ccc(OC)cc2C)c2sc(-c3ccccc3)cc2n1	?	-9	nt	nt	nt	nt
CCOc1ccc(S(=O)(=O)Nc2ccccc2C(=O)N(C)C2CCN(C)CC2)cc1	i	41	419	437	i	0
COC(=O)c1cn(NC(=O)c2ccc(OC)c(OC)c2)c(=O)c2ccccc12	+	0	98	177	i	0
CCNC(=O)NC1(C(=O)N2CCC(Cc3ccccc3)CC2)CCCCC1	+	18	99	197	i	1
COc1ccc(NC(C)(C)c2nnnn2-c2c(C)cccc2C)cc1	i	19	119	254	i	0
SMILES	Myeloid diff MLP	Vif imaging	Pemphigus Ab inh	T cell HTS	Myeloid diff CP1	GFP autofluor
CC[n+]1c(/C=C/c2ccc(OC(C)=O)c(OC)c2)ccc2ccccc21	i	0	107	177	nt	nt
COc1ccc(NC(=O)c2cc(-c3cc(C)cc(F)c3)n[nH]2)cc1OC	i	16	nt	nt	nt	nt
O=C(NCCc1ccccc1)c1cc(S(=O)(=O)N2CCOCC2)ccc1F	i	-5	nt	355	nt	nt
Cc1ccc(C)c(NC(=O)CN(C)C(=O)c2ccccc2OCc2ccccc2Cl)c1	i	-4	102	891	nt	nt
Cc1cc(C(=O)COC(=O)/C=C/c2ccco2)c(C)n1C	i	5	nt	516	nt	nt
COc1cccc(-c2cc3nc(NCc4cccnc4)n(C)c(=O)c3s2)c1	i	-25	nt	nt	nt	nt
Cc1ccccc1NC(=O)Cc1nc(COC(=O)CSc2ccc(F)cc2)cs1	i	nt	98	nt	nt	nt
Cc1ccc2oc(-c3cccc(N)c3)nc2c1	i	11	103	406	nt	nt
CC1CCCCC1NC(=O)C(=O)NCC1CCCO1 (configuration not stated)	i	-8	115	162	i	0
Cc1nc(NC(=O)/C=C/c2ccccc2)sc1C(=O)Nc1ccc(Cl)cc1	i	-3	80	845	nt	nt
Cc1ccc(S(=O)(=O)Nc2ccc(S(=O)(=O)Nc3ncccn3)cc2)cc1	i	-4	110	194	i	0
COc1cccc(C(=O)NC(=S)Nc2ccccc2N2CCCCC2)c1	+	-10	105	i	i	1
Cc1ccccc1NS(=O)(=O)c1ccc(OCC(=O)N2CCCCC2)cc1	+	nt	113	466	i	0
C/C(=N\Nc1ccc([N+](=O)[O-])cc1)c1ccc(O)cc1	i	4	nt	178	nt	nt
O=C(/C=C\c1ccco1)NC(=S)Nc1ccccc1O	i	-5	97	420	i	0
COC(=O)c1ccccc1NC(=O)C1CCC(=O)N1S(=O)(=O)c1ccc(C)cc1 (configuration not stated)	i	8	99	300	i	0
CCCCN1CC(COCc2ccccc2)Oc2cccc(N3CCCC3)c2S1(=O)=O (configuration not stated)	i	1	117	nt	i	0
Cc1ccc(S(=O)(=O)NCCC(=O)N2CCN(Cc3ccccc3)CC2)cc1	+	-4	?	833	i	0
O=C(Nc1nc(-c2ccc(Cl)cc2)cs1)C1=COCCO1	i	-5	114	283	i	0
CC(=O)c1c(N2CCOCC2)nc(=S)n(-c2ccc([N+](=O)[O-])cc2)c1C	i	-19	102	161	i	1
COc1ccc(Nc2nc(N)nc(CN3CCN(c4ccc(F)cc4)CC3)n2)cc1	i	-6	101	124	i	0
O=C1[C@@H](Oc2ccccc2)[C@@H](c2ccncc2)N1c1ccncc1	i	14	104	nt	nt	nt
CCNc1ccc(S(=O)(=O)N(C)C)cc1NCC(=O)Nc1ccc(F)c(Cl)c1	i	-5	110	156	i	0
O=[N+]([O-])c1ccc(Nc2ccccc2O)c2nonc12	+	-6	113	146	i	2
